≈ marks a conversion by molar mass, not a printed value.
Assays:
Assay type in all cases: functional
[1] = test system: Mycobacterium tuberculosis; test: Antimicrobial activity against ofloxacin-resistant Mycobacterium tuberculosis H37Rv SRI 4000 assessed as growth inhibition at MIC after 7 days by broth microdilution assay relative to control
Outline: (§1)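 Broth microdilution per CLSI in Middlebrook 7H9 + OADC; ten two-fold dilutions; inoculum targeted 1.0 × 10^6 CFU/mL M. tuberculosis; 37 °C, ~90% humidity, 7 days. Wells scored visually for turbidity, partial or complete clearing; MIC = lowest concentration visually inhibiting growth; percent inhibition at the MIC also recorded. Duplicates; rifampin or isoniazid positive control, medium-only and organism-only controls.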

[2] = test system: Mycobacterium tuberculosis; test: Antimicrobial activity against rifampin-resistant Mycobacterium tuberculosis H37Rv SRI 1367 assessed as growth inhibition at MIC after 7 days by broth microdilution assay relative to control; outline: as §1
[3] = test system: Mycobacterium tuberculosis; test: Antimicrobial activity against isoniazid-resistant Mycobacterium tuberculosis H37Rv SRI 1369 assessed as growth inhibition at MIC after 7 days by broth microdilution assay relative to control; outline: as §1
[4] = test system: Mycobacterium tuberculosis; test: Antimicrobial activity against isoniazid-resistant Mycobacterium tuberculosis H37Rv SRI 1369 assessed as growth inhibition after 7 days by broth microdilution assay; settings: H37Rv SRI 1369, 168 h; outline: as §1
[5] = test system: Mycobacterium tuberculosis; test: Antimicrobial activity against ofloxacin-resistant Mycobacterium tuberculosis H37Rv SRI 4000 assessed as growth inhibition after 7 days by broth microdilution assay; settings: H37Rv SRI 4000, 168 h; outline: as §1
[6] = test system: Mycobacterium tuberculosis; test: Antimicrobial activity against rifampin-resistant Mycobacterium tuberculosis H37Rv SRI 1367 assessed as growth inhibition after 7 days by broth microdilution assay; settings: H37Rv SRI 1367, 168 h; outline: as §1

Row | SMILES | growth inhibition (GI) [1] [%] | growth inhibition (GI) [2] [%] | growth inhibition (GI) [3] [%] | MIC [4] [mg/L] | MIC [5] [mg/L] | MIC [6] [mg/L]
1 | Clc1ccc2nc3c(c(-c4ccccc4)c2c1)CCC3 | 81 | 83 | 69 | 6.25 (≈ 22.3 µM) | 12.5 (≈ 44.7 µM) | 6.25 (≈ 22.3 µM)
2 | O=[N+]([O-])c1ccc2nc3c(c(-c4ccccc4)c2c1)CCCC3 | 50 | 69 | 41 | 6.25 (≈ 20.5 µM) | 3.12 (≈ 10.3 µM) | 3.12 (≈ 10.3 µM)
3 | O=[N+]([O-])c1ccc2nc3c(c(-c4ccccc4)c2c1)CCCCC3 | 70 | 72 | 52 | 37.5 (≈ 118 µM) | 37.5 (≈ 118 µM) | 37.5 (≈ 118 µM)
4 | NNC(=O)c1ccncc1 [ISONIAZID] | – | 85 | – | – | – | 0.02 (≈ 0.146 µM)
5 | CO[C@H]1/C=C/O[C@@]2(C)Oc3c(C)c(O)c4c(O)c(c(/C=N/N5CCN(C)CC5)c(O)c4c3C2=O)NC(=O)/C(C)=C\C=C\[C@H](C)[C@H](O)[C@@H](C)[C@@H](O)[C@@H](C)[C@H](OC(C)=O)[C@@H]1C [RIFAMPIN] | 71 | – | 74 | 0.02 (≈ 0.0243 µM) | 1.56 (≈ 1.9 µM) | –

From ChEMBL document CHEMBL3112573, “Design, synthesis and evaluation of acridine and fused-quinoline derivatives as potential anti-tuberculosis agents” (Eur J Med Chem, 2014)
